From ChEMBL document CHEMBL1275287, “Synthesis and molluscicidal evaluation of some new pyrazole, isoxazole, pyridine, pyrimidine, 1,4-thiazine and 1,3,4-thiadiazine derivatives incorporating benzofuran moiety” (Eur J Med Chem, 2010) come the findings set out here.

SMILES strings stand for the structures. The source made the active and inactive calls. The rule behind the calls is not given here.

Holding throughout (assay type): functional, organism-based
Assay [1] relates to Biomphalaria alexandrina. The assay can be described thus: Molluscicidal activity against Biomphalaria alexandrina at 10 ppm after 24 hrs. An outline of the steps: (§1)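 Field-collected snails (about 7 mm shell diameter) held in the lab 10 days before testing and fed lettuce daily. Compound dissolved with two drops Tween 20 plus 2 mL DMSO, then suspended in untreated raw Nile/canal water in aerated glass jars. Three concentrations between 1 and 10 ppm; ten snails per jar, 24 h at 25 °C. Triplicate runs; mean killed snails recorded. Controls received water with Tween 20/DMSO only.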

Assay [2] relates to Biomphalaria alexandrina. The experiment in a line: Molluscicidal activity against Biomphalaria alexandrina at 1 ppm after 24 hrs. The essentials:
as §1

Assay [3] relates to Biomphalaria alexandrina. The assay can be described thus: Molluscicidal activity against Biomphalaria alexandrina at 5 ppm after 24 hrs. An outline of the steps: as §1

As to `N#Cc1c(-c2cn(-c3ccccc3)nc2-c2cc3ccccc3o2)cc(-c2cc3ccccc3o2)nc1N`, the result in the assay on Biomphalaria alexandrina [1] and in the assay with Biomphalaria alexandrina [3] was Active. Further, the result in the assay with Biomphalaria alexandrina [2] was inactive.
Consider `O=C(/C(Br)=C/c1cn(-c2ccccc2)nc1-c1cc2ccccc2o1)c1cc2ccccc2o1`, for which the outcome in the assay on Biomphalaria alexandrina [1], in the assay with Biomphalaria alexandrina [2] and with Biomphalaria alexandrina [3] was inactive.
Turning to `O=C(c1cc2ccccc2o1)C(Br)C(Br)c1cn(-c2ccccc2)nc1-c1cc2ccccc2o1` (stereo unspecified), the outcome in the assay on Biomphalaria alexandrina [1], in the assay on Biomphalaria alexandrina [2] and with Biomphalaria alexandrina [3] was inactive.
Regarding `S=C1N=C(c2cn(-c3ccccc3)nc2-c2cc3ccccc3o2)CC(c2cc3ccccc3o2)N1` (stereo unspecified), the result with Biomphalaria alexandrina [1], in the assay on Biomphalaria alexandrina [2] and in the assay with Biomphalaria alexandrina [3] was inactive.
In the case of `c1ccc(-n2cc(C3CC(c4cc5ccccc5o4)=NO3)c(-c3cc4ccccc4o3)n2)cc1` (stereo unspecified), the outcome in the assay on Biomphalaria alexandrina [1], with Biomphalaria alexandrina [2] and in the assay with Biomphalaria alexandrina [3] was inactive.
For the compound `C(=C1/Sc2ccccc2N=C1c1cc2ccccc2o1)/c1cn(-c2ccccc2)nc1-c1cc2ccccc2o1`, the result in the assay with Biomphalaria alexandrina [1], in the assay on Biomphalaria alexandrina [2] and in the assay with Biomphalaria alexandrina [3] was inactive.
On to `O=C(/C=C/c1cn(-c2ccccc2)nc1-c1cc2ccccc2o1)c1cc2ccccc2o1`, for which the outcome with Biomphalaria alexandrina [1] and in the assay with Biomphalaria alexandrina [3] was Active. For the same compound, in the assay on Biomphalaria alexandrina [2], the result was inactive.
For `C(=C1/Sc2nncn2N=C1c1cc2ccccc2o1)/c1cn(-c2ccccc2)nc1-c1cc2ccccc2o1`, the result in the assay with Biomphalaria alexandrina [1] and in the assay with Biomphalaria alexandrina [3] was Active. Moreover, in the assay with Biomphalaria alexandrina [2], the result was inactive.
Regarding `c1ccc(-n2cc(C3CC(c4cc5ccccc5o4)=NN3)c(-c3cc4ccccc4o3)n2)cc1` (stereo unspecified), the outcome in the assay on Biomphalaria alexandrina [1] and in the assay with Biomphalaria alexandrina [3] was Active. For the same compound, the outcome in the assay on Biomphalaria alexandrina [2] was inactive.
For the compound `NC(=S)N1N=C(c2cc3ccccc3o2)CC1c1cn(-c2ccccc2)nc1-c1cc2ccccc2o1` (stereo unspecified), the outcome in the assay on Biomphalaria alexandrina [1], with Biomphalaria alexandrina [2] and with Biomphalaria alexandrina [3] was inactive.
As to `Cc1cn2c(nc1=O)S/C(=C\c1cn(-c3ccccc3)nc1-c1cc3ccccc3o1)C(c1cc3ccccc3o1)=N2`, the result with Biomphalaria alexandrina [1], with Biomphalaria alexandrina [2] and in the assay on Biomphalaria alexandrina [3] was inactive.
`O=C(Nc1ccc([N+](=O)[O-])cc1Cl)c1cc(Cl)ccc1O`: the outcome with Biomphalaria alexandrina [1], in the assay with Biomphalaria alexandrina [2] and with Biomphalaria alexandrina [3] was Active.
